Reference: ChEMBL document CHEMBL4007508, “Discovery and Pre-Clinical Characterization of Third-Generation 4-H Heteroaryldihydropyrimidine (HAP) Analogues as Hepatitis B Virus (HBV) Capsid Inhibitors” (J Med Chem, 2017)
Values after ≈ are worked out from the molar mass of the structure shown.

Legend:
[1] = test system: Hepatitis B virus; assay: Antiviral activity against HBV infected in human HepG2(2.2.15) cells assessed as decrease in HBV genome replication after 5 days by qPCR method; type: functional, cell-based; settings: HepG2 2.2.15, 120 h
Summary of the method: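 HepG2.2.15 cells (stable HBV genome, Hep G2-derived; DMEM-F12, 10% FBS, penicillin/streptomycin, 0.5 mg/mL G418) seeded 3 × 10^4/well, incubated overnight at 37 °C. Compounds serially half-log diluted in DMSO, then in medium; final DMSO 0.5%. HBV DNA extracted and quantified by qPCR.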

[2] = Cytotoxicity against HBV infected human HepDE19 cells assessed as decrease in cell viability after 5 days by CCK8 assay; type: cell-based
Summary of the method: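 Tetracycline-inducible HBV HepDE19 cells seeded 5 × 10^3/well and treated with compounds. After 5 days, viability read by CCK-8 (2 h, 37 °C; absorbance 450 and 630 nm).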

[3] = Selectivity index, ratio of CC50 for HBV infected human HepDE19 cells to EC50 for HBV infected in human HepG2(2.2.15) cells
Summary of the method: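 Selectivity index calculated as CC50 (HepDE19, CCK-8 viability after 5 days) divided by EC50 (HBV DNA reduction in HepG2.2.15 cells, qPCR).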

[4] = Solubility of compound in phosphate buffer at pH 6.5 after one night incubation by HPLC-UV method; type: physicochemical

SMILES | EC50 [1] | solubility [4] | CC50 at 120 h [2] | Ratio CC50/EC50 [3]
CCOC(=O)C1=C(CN2CCOC[C@H]2C(=O)O)NC(c2nccs2)=N[C@H]1c1ccc(F)cc1 | 15 nM | – | 62000 nM | 4133
COC(=O)C1=C(CN2CCOC[C@@]2(C)C(=O)O)NC(c2nccs2)=N[C@H]1c1ccc(F)cc1Cl | 20 nM | 600 µg/mL (≈ 1180 µM) | > 100000 nM | –
COC(=O)C1=C(C)NC(c2ncc(F)cc2F)=N[C@H]1c1ccc(F)cc1Cl | 50 to 80 nM | – | – | –
COC(=O)C1=C(CN2CCOC[C@H]2C(=O)O)NC(c2ncoc2C)=N[C@H]1c1ccc(F)cc1Cl | 14 nM | – | > 100000 nM | >7143
CCOC(=O)C1=C(CN2CCOC[C@H]2C(=O)O)NC(c2nccs2)=N[C@H]1c1ccc(F)c(F)c1C | 0.6 nM | – | 97000 nM | –
COC(=O)C1=C(C)NC(c2nc(C(=O)O)cs2)=NC1c1ccc(F)cc1Cl (centres undefined) | > 1000 nM | – | – | –
COC(=O)C1=C(C)NC(c2nccs2)=NC1c1cccc(C(=O)O)c1 (centres undefined) | > 1000 nM | – | – | –
CCOC(=O)C1=C(CN2CCOC[C@H]2C(=O)O)NC(c2nccs2)=N[C@H]1c1ccc(F)cc1F | 14 nM | – | > 100000 nM | >7143
CCOC(=O)C1=C(CN2CCOC[C@H]2C(=O)O)NC(c2nccs2)=N[C@H]1c1ccccc1Cl | 14 nM | – | > 100000 nM | >7143
COC(=O)C1=C(CN2CCOC[C@H]2C(=O)O)NC(c2nccs2)=N[C@H]1c1ccc(F)cc1Br | 6 nM | – | > 100000 nM | –
COC(=O)C1=C(CN2CCOC[C@@H]2C(=O)O)NC(c2nccs2)=N[C@H]1c1ccc(F)cc1Cl | 79 nM | – | > 100000 nM | >1266
CCOC(=O)C1=C(CN2CCOC[C@H]2C(=O)O)NC(c2nccs2)=N[C@H]1c1cccc(F)c1Br | 0.7 nM | – | 95000 nM | –
O=C(OCC(F)(F)F)C1=C(CN2CCOC[C@H]2C(=O)O)NC(c2nccs2)=N[C@H]1c1ccc(F)cc1Cl | 13 nM | – | 27000 nM | 2077
CCOC(=O)C1=C(CN2CCOC[C@H]2C(=O)O)NC(c2nccs2)=N[C@H]1c1ccc(F)c(F)c1Br | 0.7 nM | – | 51000 nM | 72857
CC(C)OC(=O)C1=C(CN2CCOC[C@H]2C(=O)O)NC(c2nccs2)=N[C@H]1c1ccc(F)cc1Cl | 17 nM | – | 72000 nM | 4235
CC1=C(C(=O)O)C(c2ccc(F)cc2Cl)N=C(c2nccs2)N1 (centres undefined) | > 1000 nM | – | – | –
COC(=O)C1=C(CN2CCOC[C@H]2C(=O)O)NC(c2nccs2)=N[C@H]1c1ccc(F)c(F)c1Cl | 1 nM | – | > 100000 nM | >100000
CCOC(=O)C1=C(CN2CCOC[C@H]2C(=O)O)NC(c2nccs2)=N[C@H]1c1ccc(F)c(F)c1Cl | 0.6 nM | – | 29000 nM | 48333
COC(=O)C1=C(CN2CCOC[C@H]2C(=O)O)NC(c2nccs2)=N[C@H]1c1cccc(F)c1Cl | 4 nM | – | > 100000 nM | >25000
COC(=O)C1=C(CN2CCOC[C@H]2C(=O)O)NC(c2nc(C)cs2)=N[C@H]1c1ccc(F)cc1Cl | 7 nM | – | > 100000 nM | >14826
CCOC(=O)C1=C(CN2CCOC[C@H]2C(=O)O)NC(c2nccs2)=N[C@H]1c1ccc(F)cc1Br | – | – | 72000 nM | –
COC(=O)C1=C(C)NC(c2nccs2)=N[C@H]1c1ccc(F)cc1Cl | 80 nM | 16 µg/mL (≈ 43.7 µM) | 83000 nM | 1038
COC(=O)C1=C(CN2CCO[C@H](C(C)C)[C@H]2C(=O)O)NC(c2nccs2)=N[C@H]1c1ccc(F)cc1Cl | 5 nM | – | 81000 nM | 16200

More lines, main results first:

EC50 [1] | solubility [4] | SMILES | CC50 at 120 h [2] | Ratio CC50/EC50 [3]
12 nM | – | CCCOC(=O)C1=C(CN2CCOC[C@H]2C(=O)O)NC(c2nccs2)=N[C@H]1c1ccc(F)cc1Cl | > 100000 nM | >8333
150 nM | > 697 µg/mL | COC(=O)C1=C(CN2CCOC[C@H]2CCC(=O)O)NC(c2nccs2)=N[C@H]1c1ccc(F)cc1Cl | > 100000 nM | >667
4 nM | < 1 µg/mL | COC(=O)C1=C(CN2CCOC[C@H]2C(=O)OC)NC(c2nccs2)=N[C@H]1c1ccc(F)cc1Cl | – | –
> 100 nM | – | CCOC(=O)C1=C(CN2CCOC[C@H]2C(=O)O)NC(c2nccs2)=N[C@H]1c1cccc(Cl)c1Cl | – | –
11 nM | – | COC(=O)C1=C(CN2CCOC[C@H]2C(=O)O)NC(c2nccs2)=N[C@H]1c1ccc(C)cc1Cl | > 100000 nM | >9091
> 1000 nM | – | COC(=O)C1=C(CN2CCOC[C@H]2C(=O)O)NC(c2ncco2)=N[C@H]1c1ccc(F)cc1Cl | > 100000 nM | –
600 nM | > 638 µg/mL | COC(=O)C1=C(CN2CCOC[C@H]2CC(=O)O)NC(c2nccs2)=N[C@H]1c1ccc(F)cc1Cl | > 100000 nM | >167
> 1000 nM | – | CCNC(=O)C1=C(CN2CCOC[C@H]2C(=O)O)NC(c2nccs2)=N[C@H]1c1ccc(F)cc1Cl | – | –
> 100 nM | – | COC(=O)C1=C(CN2CCOC[C@H]2C(=O)O)NC(c2nccs2)=N[C@H]1c1ccc(F)cc1C(F)(F)F | > 100000 nM | –
> 1000 nM | – | COC(=O)C1=C(CN2CCCC[C@H]2C(=O)O)NC(c2nccs2)=N[C@H]1c1ccc(F)cc1Cl | – | –
> 1000 nM | – | COC(=O)C1=C(CN2CCNC[C@H]2C(=O)O)NC(c2nccs2)=N[C@H]1c1ccc(F)cc1Cl | – | –
8 nM | – | COC(=O)C1=C(CN2CCOC[C@H]2C(=O)O)NC(c2ncc(F)cc2F)=N[C@H]1c1ccc(F)cc1Cl | 23000 nM | 2875
42 nM | – | COC(=O)C1=C(CN2CCOC[C@H]2C(=O)O)NC(c2nccn2C)=N[C@H]1c1ccc(F)cc1Cl | 82000 nM | 1952
1 nM | – | COC(=O)C1=C(CN2CCOC[C@H]2C(=O)O)NC(c2nccs2)=N[C@H]1c1ccc(F)c(F)c1Br | 80000 nM | 80000
> 1000 nM | – | COC(=O)C1=C(CN2CCN(C(C)=O)C[C@H]2C(=O)O)NC(c2nccs2)=N[C@H]1c1ccc(F)cc1Cl | – | –
38 nM | 584 µg/mL (≈ 1140 µM) | COC(=O)C1=C(CN2CCSCC2C(=O)O)NC(c2nccs2)=N[C@H]1c1ccc(F)cc1Cl (single isomer, unassigned) | 60000 nM | 1579
4 nM | 48 µg/mL (≈ 86 µM) | COC(=O)C1=C(CN2CCOC[C@H]2CNS(C)(=O)=O)NC(c2nccs2)=N[C@H]1c1ccc(F)cc1Cl | 88000 nM | 22000

EC50 [1] | solubility [4] | SMILES | CC50 at 120 h [2] | Ratio CC50/EC50 [3]
> 100 nM | – | CCOC(=O)C1=C(CN2CCOC[C@H]2C(=O)O)NC(c2nccs2)=N[C@H]1c1ccc(OC)cc1 | – | –
8 nM | – | COC(=O)C1=C(CN2CCOC[C@H]2C(=O)O)NC(c2nccs2)=N[C@H]1c1ccc(F)cc1C | > 100000 nM | 12500
22 nM | – | COC(=O)C1=C(CN2CCOC[C@H]2C(=O)O)NC(c2nc(C3CC3)cs2)=N[C@H]1c1ccc(F)cc1Cl | – | –
3 nM | – | CCOC(=O)C1=C(CN2CCOC[C@H]2C(=O)O)NC(c2nccs2)=N[C@H]1c1ccc(F)cc1C | > 100000 nM | >33333
333 nM | > 592 µg/mL | COC(=O)C1=C(CN2CCOC(C(=O)O)C2)NC(c2nccs2)=N[C@H]1c1ccc(F)cc1Cl (some centres undefined) | > 100000 nM | >300
190 nM | – | COCCOC(=O)C1=C(CN2CCOC[C@H]2C(=O)O)NC(c2nccs2)=N[C@H]1c1ccc(F)cc1Cl | > 100000 nM | >526
> 100 nM | – | CC(C)(C)OC(=O)C1=C(CN2CCOC[C@H]2C(=O)O)NC(c2nccs2)=N[C@H]1c1ccc(F)cc1Cl | 41000 nM | –
> 100 nM | – | COC(=O)C1=C(CN2CCOC[C@H]2C(=O)O)NC(c2nccs2)=N[C@H]1c1ccc(C(F)(F)F)cc1Cl | 50000 nM | 431
3 nM | – | CCOC(=O)C1=C(CN2CCOC[C@H]2C(=O)O)NC(c2nccs2)=N[C@H]1c1ccc(Br)cc1Cl | 31000 nM | –
3 nM | – | CCOC(=O)C1=C(CN2CCOC[C@H]2C(=O)O)NC(c2nccs2)=N[C@H]1c1ccc(C)cc1Cl | > 100000 nM | >33333
5 nM | 475 µg/mL (≈ 988 µM) | COC(=O)C1=C(CN2CCOCC2CO)NC(c2nccs2)=N[C@H]1c1ccc(F)cc1Cl (some centres undefined) | 74000 nM | 14800
> 100 nM | – | CCOC(=O)C1=C(CN2CCOC[C@H]2C(=O)O)NC(c2nccs2)=N[C@H]1c1ccc(C#N)cc1 | – | –
> 100 nM | – | COC(=O)C1=C(CN2CCOC[C@H]2C(=O)O)NC(c2nccs2)=N[C@H]1c1ccc(F)cc1C1CC1 | > 100000 nM | –
> 1000 nM | – | N#CC1=C(CN2CCOC[C@H]2C(=O)O)NC(c2nccs2)=N[C@H]1c1ccc(F)cc1Cl | – | –
> 100 nM | – | CCOC(=O)C1=C(CN2CCOC[C@H]2C(=O)O)NC(c2nccs2)=N[C@H]1c1cccc(C#N)c1Cl | – | –
3 nM | 205 µg/mL (≈ 415 µM) | COC(=O)C1=C(CN2CCOC[C@H]2C(N)=O)NC(c2nccs2)=N[C@H]1c1ccc(F)cc1Cl | > 100000 nM | >33333
> 1000 nM | – | COC(=O)C1=C(CN2CCOC[C@H]2C(=O)O)NC(c2ncccn2)=N[C@H]1c1ccc(F)cc1Cl | > 100000 nM | –
